Active and inactive are the calls of the source. The calls are words filed in the database; no cut-off is given here.
What was measured:
Lethal factor = biological target: T1, Lethal factor (Bacillus anthracis, UniProt P15917); assay: Inhibition of Bacillus anthracis lethal factor assessed as proteolysis using MCA-KKVYPYPME-Dap(Dnp)-NH2 peptide substrate by FRET assay
T1 sequence (P15917 whole entry): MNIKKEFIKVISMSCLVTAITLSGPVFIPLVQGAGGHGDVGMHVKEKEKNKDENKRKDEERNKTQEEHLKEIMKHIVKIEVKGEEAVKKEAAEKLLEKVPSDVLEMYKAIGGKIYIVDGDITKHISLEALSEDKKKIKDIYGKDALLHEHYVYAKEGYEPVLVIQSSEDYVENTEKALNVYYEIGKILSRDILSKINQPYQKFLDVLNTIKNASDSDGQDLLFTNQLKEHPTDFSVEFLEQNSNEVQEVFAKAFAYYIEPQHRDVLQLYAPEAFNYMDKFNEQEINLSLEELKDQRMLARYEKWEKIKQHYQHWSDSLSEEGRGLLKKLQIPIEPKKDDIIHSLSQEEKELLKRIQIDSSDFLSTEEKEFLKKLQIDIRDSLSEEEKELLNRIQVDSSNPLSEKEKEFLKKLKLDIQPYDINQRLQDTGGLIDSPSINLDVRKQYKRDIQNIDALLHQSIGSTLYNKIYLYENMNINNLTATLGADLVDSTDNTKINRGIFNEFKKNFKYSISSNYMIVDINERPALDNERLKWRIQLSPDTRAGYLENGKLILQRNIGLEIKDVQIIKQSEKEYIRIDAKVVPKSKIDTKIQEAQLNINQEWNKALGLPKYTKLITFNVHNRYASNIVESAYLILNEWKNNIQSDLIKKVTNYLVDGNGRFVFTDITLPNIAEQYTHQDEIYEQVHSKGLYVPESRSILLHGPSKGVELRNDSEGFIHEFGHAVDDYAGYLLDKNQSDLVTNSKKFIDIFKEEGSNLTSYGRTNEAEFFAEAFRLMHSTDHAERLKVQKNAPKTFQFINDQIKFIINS
Outline: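 Purified LF at 0.5 nM final with 40 μM peptide substrate in 20 mM HEPES pH 7.4, 0.1% Tween-20, 0.5 mg/mL BSA. The reaction was started by adding enzyme and incubated 4 h at 23°C to reach a steady-state rate. Cleavage was read as fluorescence increase (λex 324 nm, λem 395 nm). Ki was fitted to the tight-binding equation. Values are means of three experiments.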

[1] = Lipophilicity, log D of the compound at pH 7.4; type: physicochemical; settings: buffer
[2] = Solubility of the compound in 50% DNSO/PBS; type: physicochemical; settings: 50% DMSO/PBS
Rattus norvegicus [3] = assay: Inhibition of lethal factor-induced toxicity in Fischer 344 rat assessed as increase in median survival time at 5 mg/kg, iv relative to control; type: functional, organism-based; parameters: dose 5 mg/kg
Rattus norvegicus [4] = assay: Inhibition of lethal factor-induced toxicity in Fischer 344 rat assessed as increase in median survival time at 2.5 mg/kg, iv relative to control; type: functional, organism-based; parameters: dose 2.5 mg/kg

In the case of `Cc1cc(S(=O)(=O)NCCCC[C@@H](Nc2cc(C)c(F)c(C)c2)C(=O)NO)ccc1F`, the Ki (Lethal factor) is reported as 3.1 nM, the logD [1] is reported as < 3 and the solubility [2] is reported as > 5 µg/mL.
`CO[C@H](C[C@H](CCN1CCN(CCc2ccccc2)CC1)C(=O)NO)c1ccc(F)cc1` gave a Ki (Lethal factor) of 118 nM.
With `COc1ccc(CNCCCC[C@@H](Nc2cc(C)c(F)c(C)c2)C(=O)NO)cc1` the Ki (Lethal factor) was 0.44 nM, the logD [1] was < 3 and the solubility [2] was > 5 µg/mL.
With `CO[C@H](C[C@H](CCN1CCCC(Cc2ccc(F)cc2)C1)C(=O)NO)c1ccc(F)cc1` (stereo partly specified) the Ki (Lethal factor) was 33 nM, the logD [1] was < 3 and the solubility [2] was > 5 µg/mL.
With `Cc1cc(C(=O)NCCCC[C@@H](Nc2cc(C)c(F)c(C)c2)C(=O)NO)ccc1F` the Ki (Lethal factor) was 7.3 nM, the logD [1] was < 3 and the solubility [2] was > 5 µg/mL.
For `Cc1cc(NC(=O)NCCCC[C@@H](Nc2cc(C)c(F)c(C)c2)C(=O)NO)ccc1F`, the Ki (Lethal factor) was 9.3 nM, the logD [1] was < 3 and the solubility [2] was > 5 µg/mL.
With `CO[C@H](C[C@H](CCN1CCN(Cc2ccccc2)CC1)C(=O)NO)c1ccc(F)cc1` the Ki (Lethal factor) was 115 nM.
In the case of `Cc1cc(N[C@H](CCCCNCc2ccc(C(C)(C)C)cc2)C(=O)NO)cc(C)c1F`, the Ki (Lethal factor) is reported as 1.4 nM, the logD [1] is reported as < 3 and the solubility [2] is reported as > 5 µg/mL.
For `Cc1cc(N[C@H](CCCCNCc2ccc(F)cc2)C(=O)NO)cc(C)c1F`, the logD [1] was < 3 and the solubility [2] was > 5 µg/mL.
For `Cc1cc(N[C@H](CCCCN)C(=O)NO)cc(C)c1F`, the Ki (Lethal factor) was 8.2 nM, the logD [1] was < 3 and the solubility [2] was > 5 µg/mL.
With `CO[C@H](C[C@H](CCN1CCCC1)C(=O)NO)c1ccc(F)cc1` the Ki (Lethal factor) was 122 nM.
With `Cc1cc(CNCCCC[C@@H](Nc2cc(C)c(F)c(C)c2)C(=O)NO)ccc1F` the logD [1] was < 3, the solubility [2] was > 5 µg/mL and the inhibition (Rattus norvegicus [3]) was “Active”. The inhibition (Rattus norvegicus [4]) was “Active”.
With `CO[C@H](C[C@H](CCN(C)CCCc1ccc(F)c(C)c1)C(=O)NO)c1ccc(F)cc1` the logD [1] was < 3 and the solubility [2] was > 5 µg/mL.
Work on `CO[C@H](C[C@H](CCN1CCCCC1)C(=O)NO)c1ccc(F)cc1` yielded a Ki (Lethal factor) of 230 nM.
With `Cc1cc(N[C@H](CCCCNCCCc2ccc(F)cc2)C(=O)NO)cc(C)c1F` the Ki (Lethal factor) was 1.3 nM, the logD [1] was < 3 and the solubility [2] was > 5 µg/mL.
`CO[C@H](C[C@H](CCN1CCOCC1)C(=O)NO)c1ccc(F)cc1` gave a Ki (Lethal factor) of 350 nM.
With `Cc1cc(N[C@H](CCCCNCc2ccc(C(F)(F)F)cc2)C(=O)NO)cc(C)c1F` the Ki (Lethal factor) was 0.47 nM, the logD [1] was < 3 and the solubility [2] was > 5 µg/mL.
For `Cc1cc(N[C@H](CCCCNCc2ccc(Cl)cc2)C(=O)NO)cc(C)c1F`, the Ki (Lethal factor) was 1.1 nM, the logD [1] was < 3 and the solubility [2] was > 5 µg/mL.
With `CO[C@H](C[C@H](CCN1CCCC(CO)C1)C(=O)NO)c1ccc(F)cc1` (stereo partly specified) the Ki (Lethal factor) was 99 nM, the logD [1] was < 3 and the solubility [2] was > 5 µg/mL.
With `CO[C@H](C[C@H](CCN(C)CCCc1ccccc1)C(=O)NO)c1ccc(F)cc1` the Ki (Lethal factor) was 42 nM, the logD [1] was < 3 and the solubility [2] was > 5 µg/mL.
In the case of `CO[C@H](C[C@H](CCN1CCNCC1)C(=O)NO)c1ccc(F)cc1`, the Ki (Lethal factor) is reported as 90 nM, the logD [1] is reported as < 3 and the solubility [2] is reported as > 5 µg/mL.
`CO[C@H](C[C@H](CCN1CCN(c2ccccc2)CC1)C(=O)NO)c1ccc(F)cc1` gave a Ki (Lethal factor) of 151 nM.
For `Cc1ccc(CNCCCC[C@@H](Nc2cc(C)c(F)c(C)c2)C(=O)NO)cc1`, the Ki (Lethal factor) was 0.41 nM, the logD [1] was < 3 and the solubility [2] was > 5 µg/mL.
With `Cc1cc(N[C@H](CCCCNCc2ccccc2F)C(=O)NO)cc(C)c1F` the Ki (Lethal factor) was 0.69 nM, the logD [1] was < 3 and the solubility [2] was > 5 µg/mL.
In the case of `Cc1cc(N[C@H](CCCCNCc2cccc(F)c2)C(=O)NO)cc(C)c1F`, the Ki (Lethal factor) is reported as 0.85 nM, the logD [1] is reported as < 3 and the solubility [2] is reported as > 5 µg/mL.
With `Cc1cc(N[C@H](CCCCNCc2ccc([N+](=O)[O-])cc2)C(=O)NO)cc(C)c1F` the Ki (Lethal factor) was 0.3 nM, the logD [1] was < 3 and the solubility [2] was > 5 µg/mL.
In the case of `Cc1cc(N[C@H](CCCCNCCc2ccc(F)cc2)C(=O)NO)cc(C)c1F`, the logD [1] is reported as < 3 and the solubility [2] is reported as > 5 µg/mL.
Compound `CO[C@H](C[C@H](CCN(C)Cc1ccc(-c2ccc(F)c(C)c2)cc1)C(=O)NO)c1ccc(F)cc1` has a Ki (Lethal factor) of 135 nM.
In the case of `CO[C@H](C[C@H](CCN(C)C)C(=O)NO)c1ccc(F)cc1`, the Ki (Lethal factor) is reported as 96 nM, the logD [1] is reported as < 3 and the solubility [2] is reported as > 5 µg/mL.

Reference: ChEMBL document CHEMBL1268892, “Antidotes to anthrax lethal factor intoxication. Part 1: Discovery of potent lethal factor inhibitors with in vivo efficacy” (Bioorg Med Chem Lett, 2010)
